Here are results for 36 sequences from the array DNA melting data of Ke et al. (doi:10.1101/2024.01.08.574731).

The nature of data set [1]: melting temperature; fluorescence melt of hairpins on a sequencing array, two-state fit, raised by 9.35 °C to match UV melts. As to conditions: sodium 0.088 M. In a few lines:
(§1)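 Two-state fits, bootstrapped, provided melting temperature and folding enthalpy from Cy3 fluorescence normalised to pre-quench Cy3 and to control constructs. Library hairpins with annealed Cy3 and quencher oligos were imaged on a sequenced MiSeq flow cell in 50 mM Na-HEPES pH 8.0, 25 mM NaCl, at 2.5 °C intervals up to 60 °C. Four replicates were combined with inverse-variance weighting. A 9.35 °C upward shift was applied to fitted temperatures to match UV melts.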

A short description of data set [2]: folding enthalpy; higher = less favourable; fluorescence melt of hairpins on a sequencing array, two-state fit. The conditions noted are these: sodium 0.088 M. In outline:
as §1

In the case of GTAACCGGAAACGGCTAC (((.(((....))).))), the Tm in data set [1] was 42.9 °C. Further, the folding enthalpy in data set [2] was -25.9 kcal/mol.

Regarding GTAACCGGAAACGGTCAC ((.((((....)))).)), the Tm in data set [1] was found to be 39.7 °C. Besides, the folding enthalpy in data set [2] is -17.2 kcal/mol.

Take GTAACCGGAAACGGTTAC (((((((....))))))): the Tm in data set [1] worked out at 65.8 °C. Also, the folding enthalpy in data set [2] was -38.8 kcal/mol.

In the case of GTAACGCGAAAGCGGTAC (((.(((....))).))), the Tm in data set [1] stood at 65.3 °C. Besides, the folding enthalpy in data set [2] was -27.1 kcal/mol.

GTAACGGGAAACCGTCAC ((.((((....)))).)): the Tm in data set [1] was 35.7 °C. The folding enthalpy in data set [2] is -16.4 kcal/mol.

Consider GTAACGGGAAACCGTTAC (((((((....))))))), for which the Tm in data set [1] was 60.5 °C. For the same sequence, the folding enthalpy in data set [2] was -49.6 kcal/mol.

On to GTAACTCGAAAGAGTAC (((.(((....)))))), for which, in data set [1], the Tm was 42.4 °C. The folding enthalpy in data set [2] is -15 kcal/mol.

For the sequence GTAACTGAAAAGTTAC ((((((....)))))), the Tm in data set [1] was determined as 50.9 °C. In addition, the folding enthalpy in data set [2] was -31.4 kcal/mol.

GTAAGACGAAAGTCGTAC (((.(((....))).))): in data set [1], the Tm is 50.4 °C. In addition, the folding enthalpy in data set [2] was -17.8 kcal/mol.

Turning to GTAAGACGAAAGTCTAC (((.(((....)))))), in data set [1], the Tm was determined as 41.7 °C. The folding enthalpy in data set [2] was -14.6 kcal/mol.

Turning to GTAAGAGGAAACTCTTGC (.(((((....))))).), the Tm in data set [1] was 38.7 °C. Also, the folding enthalpy in data set [2] is -25 kcal/mol.

Turning to GTAAGCGAAAGCTTGTAC ((((((....)))..))), the Tm in data set [1] was 32.3 °C. In data set [2], the folding enthalpy is -11.7 kcal/mol.

For the sequence GTAAGCGGAAACACTTAC (((((.(....).))))), the Tm in data set [1] turned out to be 35.6 °C. In addition, the folding enthalpy in data set [2] is -29.8 kcal/mol.

For GTAAGCGGAAACGTTTGC (.((.((....)).)).), the Tm in data set [1] amounted to 31.9 °C. In data set [2], the folding enthalpy is -14.9 kcal/mol.

Turning to GTAAGGCCGAAAGGCTAC (((..(((....)))))), in data set [1], the Tm was determined as 33.8 °C. The folding enthalpy in data set [2] is -9.55 kcal/mol.

GTAAGGCGAAAGCCGTAC (((.(((....))).))): the Tm in data set [1] was determined as 53 °C. The folding enthalpy in data set [2] was -14.2 kcal/mol.

For GTAAGGGAAACCTTAC ((((((....)))))), the Tm in data set [1] was determined as 48 °C. In data set [2], the folding enthalpy was -26.2 kcal/mol.

For the sequence GTAAGGGGAAACCCCTAC (((.(((....))).))), the Tm in data set [1] came out at 39 °C. Besides, in data set [2], the folding enthalpy was -16.9 kcal/mol.

For the sequence GTAAGGGGAAACCCTTGC (.(((((....))))).), in data set [1], the Tm was found to be 46.2 °C. Moreover, in data set [2], the folding enthalpy is -23.3 kcal/mol.

With GTAAGTCCGAAAGGATAC (((..(((....)))))), in data set [1], the Tm turned out to be 25.9 °C. For the same sequence, the folding enthalpy in data set [2] was -10.1 kcal/mol.

For GTAAGTCGAAAGACCTAC (((.(((....))).))), the Tm in data set [1] amounted to 35.7 °C. Further, in data set [2], the folding enthalpy was -17 kcal/mol.

In the case of GTAAGTGGAAACACTTAC (((((((....))))))), the Tm in data set [1] came out at 55.4 °C. Also, the folding enthalpy in data set [2] was -45.2 kcal/mol.

For the sequence GTAATAACGAAAGTTTAC (((..(((....)))))), the Tm in data set [1] came to 26.8 °C. In data set [2], the folding enthalpy is -10.5 kcal/mol.

In the case of GTAATACCGAAAGGTTAC (((..(((....)))))), in data set [1], the Tm stood at 31.5 °C. In data set [2], the folding enthalpy was -14.6 kcal/mol.

For the sequence GTAATCCGAAAGGAATAC (((.(((....))).))), in data set [1], the Tm was determined as 40.6 °C. Besides, the folding enthalpy in data set [2] is -26.2 kcal/mol.

On to GTAATCGAAAGATTATAC ((((((....)))..))), for which the Tm in data set [1] was determined as 33.4 °C. The folding enthalpy in data set [2] is -15.6 kcal/mol.

With GTAATCGGAAACGACTAC (((.(((....))).))), the Tm in data set [1] came out at 34.3 °C. In data set [2], the folding enthalpy is -19.5 kcal/mol.

On to GTAATGCGAAAGCAATAC (((.(((....))).))), for which the Tm in data set [1] worked out at 44.6 °C. Moreover, the folding enthalpy in data set [2] is -20 kcal/mol.

Take GTAATGCGAAAGCACTAC (((.(((....))).))): the Tm in data set [1] is 39.4 °C. Besides, the folding enthalpy in data set [2] is -19.9 kcal/mol.

Take GTAATGGGAAACCATTGC (.(((((....))))).): the Tm in data set [1] amounted to 43.3 °C. Moreover, in data set [2], the folding enthalpy is -26.4 kcal/mol.

For the sequence GTAATGGGAAACCGTTAC ((((.((....)).)))), the Tm in data set [1] turned out to be 44.1 °C. Moreover, the folding enthalpy in data set [2] is -34.3 kcal/mol.

Turning to GTAATGTCGAAAGACTAC (((..(((....)))))), the Tm in data set [1] was determined as 28.8 °C. In data set [2], the folding enthalpy is -11.7 kcal/mol.

Take GTAATTGGAAACAATTAC (((((((....))))))): in data set [1], the Tm stood at 50.4 °C. In addition, the folding enthalpy in data set [2] is -45.9 kcal/mol.

Take GTAATTGGAAACGATTAC (((((.(....).))))): the Tm in data set [1] was 38.1 °C. Further, in data set [2], the folding enthalpy is -32.4 kcal/mol.

As for GTACAACGAAAGTTTAC (((.(((....)))))), the Tm in data set [1] stood at 27.8 °C. Further, the folding enthalpy in data set [2] was -11.5 kcal/mol.

Regarding GTACAAGCGAAAGCTTAC (((..(((....)))))), in data set [1], the Tm was found to be 28.4 °C. In addition, the folding enthalpy in data set [2] was -11.2 kcal/mol.
